In brackets after ≈: the same amount, converted by molar mass.
Legend:
Trypanosoma cruzi = assay: WHO-TDR: Chagas disease; type: functional, organism-based, Homo sapiens; conditions: MRC5
Method in brief: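 Each IC50 reflects antiparasitic potency against intracellular amastigotes of Trypanosoma cruzi Tulahuen CL2 beta-galactosidase strain. These were cultured in MRC-5SV2 human lung fibroblasts and exposed to a 10,000-compound diverse Life Chemicals library screened according to published standard procedures with a reference drug as positive control.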

Leishmania infantum = assay: WHO-TDR: Leishmaniasis; type: functional, organism-based, Mus musculus; conditions: Macrophage
Method in brief: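 Values are IC50 figures for antiparasitic potency. They come from a whole-organism screen of a 10,000-compound diverse Life Chemicals library against Leishmania infantum MHOM/MA(BE)/67 amastigotes inside murine peritoneal macrophage host cells.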

[1] = system: Trypanosoma brucei brucei; assay: WHO-TDR: Human African Trypanosomiasis (HAT); type: functional, organism-based; conditions: Squib-427
Method in brief: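 Values are IC50 figures for antiparasitic potency. They come from a whole-organism screen of 10,000 diverse Life Chemicals compounds against bloodstream-form Trypanosoma brucei (Squib 427 strain).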

Schistosoma mansoni = assay: WHO-TDR: Schistosomiasis; type: functional; parameters: concentration or dose not given beside the values
Method in brief: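 Values are reported as percent inhibition and IC50. They come from a whole-organism screen of a 10,000-compound diverse Life Chemicals library against larval and/or adult worms of Schistosoma mansoni, Puerto Rican strain. The library had been filtered for drug-likeness and reactive groups.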

Onchocerca ochengi = assay: WHO-TDR: Onchocerciasis; type: functional; parameters: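 at 12.5 µM on microfilariae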
Method in brief: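 Values are reported as percent inhibition and as IC50. They come from a whole-organism screen of a 10,000-compound diverse Life Chemicals library against microfilariae of Onchocerca ochengi or Onchocerca lienalis. The screen followed previously published standard procedures, with reference drugs as positive controls.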

[2] = WHO-TDR: Cytotoxicity; type: toxicity, cell-based; conditions: human, MRC5 cells
Plasmodium falciparum K1 = assay: WHO-TDR: Malaria; type: functional, organism-based, Homo sapiens; conditions: Erythrocyte
Method in brief: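 Values are IC50 figures for antiplasmodial potency. They come from a whole-organism screen of 10,000 diverse Life Chemicals compounds against Plasmodium falciparum K1 growing inside human red blood cells, run by previously published standard procedures.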

Brugia malayi = assay: WHO-TDR: Lymphatic Filariasis; type: functional; parameters: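 tested at 10 µM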
Method in brief: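 Values are percent inhibition and IC50 from a whole-organism screen against Brugia malayi microfilariae. The compounds, 10,000 in all, came from a diverse Life Chemicals library filtered for drug-likeness and reactive groups.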

Compound	IC50 (Trypanosoma cruzi) [µg/mL]	IC50 (Leishmania infantum) [µg/mL]	IC50 [1] [µg/mL]	% Inhibition (Schistosoma mansoni) [%]	% Inhibition (Onchocerca ochengi) [%]	IC50 [2] [µg/mL]	IC50 (Plasmodium falciparum K1) [µg/mL]	% Inhibition (Brugia malayi) [%]
Cc1ccccc1OCC(=O)NCCS(=O)(=O)N1CCN(Cc2ccccc2)CC1	> 14	> 14	> 14	83.3	100	> 14	> 14	20
Cc1ccc(C(=O)Nc2nnc(Cc3cccs3)o2)cc1C	3.01 (≈ 9.61 µM)	> 9.4	0.383 (≈ 1.22 µM)	25	0	> 9.4	> 9.4	50
O=C(Nc1ccc2c(c1)N(C(=O)c1cccs1)CC2)c1cc2ccccc2oc1=O	> 12.5	0.404 (≈ 0.97 µM)	> 12.5	16.7	0	> 12.5	> 12.5	0
O=C(CS(=O)(=O)Cc1ccccc1)Nc1cc(Cl)cc(Cl)c1	> 10.7	> 10.7	> 10.7	0	100	> 10.7	> 10.7	0
O=C(CC(c1ccccc1)c1ccccc1)NCCCn1nc(-c2ccncc2)ccc1=O	5.91 (≈ 13.5 µM)	> 13.2	7.53 (≈ 17.2 µM)	0	100	> 13.2	5.95 (≈ 13.6 µM)	0
CCc1ccc2nc(N(CCCn3ccnc3)C(=O)C3COc4ccccc4O3)sc2c1 (stereo not given)	1.22 (≈ 2.73 µM)	4.71 (≈ 10.5 µM)	4.71 (≈ 10.5 µM)	0	100	4.4 (≈ 9.81 µM)	0.363 (≈ 0.809 µM)	0
CCn1nc(C)cc1C(=O)N1CCN(c2nc3c(C)ccc(C)c3s2)CC1	> 11.5	> 11.5	> 11.5	16.7	100	> 11.5	> 11.5	0
O=C(c1ccc(C(F)(F)F)cc1)N1CCN(c2ccc(Nc3cccnc3)nn2)CC1	3.43 (≈ 8.02 µM)	> 12.9	> 12.9	0	100	7.94 (≈ 18.5 µM)	> 12.9	25
CCOc1ncccc1C(=O)N1CCN(c2ccc(-c3ccc(Cl)cc3)nn2)CC1	8.92 (≈ 21 µM)	> 12.7	> 12.7	100	0	> 12.7	> 12.7	0
Cn1nccc1C(=O)Nc1nc2c(s1)CSc1ccccc1-2	2.05 (≈ 6.23 µM)	3.19 (≈ 9.71 µM)	0.315 (≈ 0.959 µM)	100	100	0.145 (≈ 0.442 µM)	> 9.85	0
Cc1cccc(Nc2ccc(NCCNC(=O)Nc3ccccc3)nn2)n1	> 10.9	> 10.9	> 10.9	0	100	10.4 (≈ 28.7 µM)	4.75 (≈ 13.1 µM)	0
O=C(CCn1cnc2c(cnn2-c2ccccc2)c1=O)Nc1nccs1	> 11	3.56 (≈ 9.71 µM)	> 11	100	0	> 11	> 11	20
CCc1nnc(NS(=O)(=O)c2ccc(NC(=O)c3ccc(S(=O)(=O)N4CCCCC4C)cc3)cc2)s1 (stereo not given)	> 16.5	> 16.5	5.34 (≈ 9.71 µM)	0	100	> 16.5	13.4 (≈ 24.4 µM)	0
O=C(C1CC1)N1CCN(c2ccc(-c3ccccn3)nn2)CC1	2.1 (≈ 6.77 µM)	> 9.28	2.94 (≈ 9.49 µM)	25	100	2.38 (≈ 7.7 µM)	1.05 (≈ 3.39 µM)	33.33
COc1ccc(C(=O)C2C(=O)N(c3ccccc3)N=C2C)c(OC)c1 (stereo not given)	> 10.2	> 10.2	> 10.2	0	100	> 10.2	> 10.2	0
